These results are taken from ChEMBL document CHEMBL1121371, “Antihypertensive 5,6-diarylpyridazin-3-ones” (1980).

Structures are written as SMILES. Active and inactive are the calls of the source. The rule behind the calls is not given here.

For assay [1], the system named is Rattus norvegicus. The assay is described as follows: Antihypertensive activity in spontaneously hypertensive rats was measured as average blood pressure at 30 mg/kg, p.o. after 4 hours of postdose-2. The format is functional. As to conditions: route oral. A digest of the protocol:
(§1)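 Spontaneously hypertensive rats aged 12 to 16 weeks, in groups of five with systolic pressure of 170 mmHg or more. Oral dosing as a solution or suspension in 0.25% methylcellulose, 5 mL/kg, with a vehicle control group. Tail-cuff systolic pressure was read predose and 4 and 24 h after each of two doses. Values were compared with predose by Student's t test.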

Assay [2] concerns Rattus norvegicus. The assay is described as follows: Antihypertensive activity in spontaneously hypertensive rats was measured as average blood pressure at 30 mg/kg, p.o. after 24 hours of postdose-2. The format is functional. As to conditions: route oral. The method in brief:
as §1

Assay [3] has as its system Rattus norvegicus. The assay is described as follows: Antihypertensive activity in spontaneously hypertensive rats was measured as average blood pressure at 100 mg/kg, p.o. after 24 hours of postdose-1. As to conditions: route oral. The format is functional. A digest of the protocol:
as §1

For assay [4], the species on record is Rattus norvegicus. The assay is described as follows: Antihypertensive activity in spontaneously hypertensive rats was measured as decrease in heart rate; (-)=decreased heart rate. The format is functional, organism-based.
Assay [5] has as its system Rattus norvegicus. The assay is described as follows: Antihypertensive activity in spontaneously hypertensive rats was measured as average blood pressure at 30 mg/kg, po after 4 hours of postdose-1. It counts as functional. The method in brief:
as §1

Assay [6] concerns Rattus norvegicus. The assay is described as follows: Antihypertensive activity in spontaneously hypertensive rats was measured as average blood pressure at 10 mg/kg, p.o. after 4 hours of postdose-1. The format is functional. As to conditions: route oral. A digest of the protocol:
as §1

Assay [7] concerns Rattus norvegicus. The assay is described as follows: Antihypertensive activity in spontaneously hypertensive rats was measured as average blood pressure at 100 mg/kg, p.o. before predose. The format is functional. As to conditions: route oral. The method in brief:
as §1

The subject of assay [8] is Rattus norvegicus. The assay is described as follows: Antihypertensive activity in spontaneously hypertensive rats was measured as average blood pressure at 10 mg/kg, p.o. before predose. As to conditions: route oral. It counts as functional. A digest of the protocol: as §1
Assay [9] has as its system Rattus norvegicus. The assay is described as follows: Antihypertensive activity in spontaneously hypertensive rats was measured as average blood pressure at 100 mg/kg, p.o. after 4 hours of postdose-1. It counts as functional. As to conditions: route oral. A digest of the protocol: as §1
In assay [10] the test system is Rattus norvegicus. The assay is described as follows: Antihypertensive activity in spontaneously hypertensive rats was measured as average blood pressure at 100 mg/kg, p.o. after 4 hours of postdose-2. It counts as functional. As to conditions: route oral. The method in brief: as §1
Assay [11] relates to Rattus norvegicus. The assay is described as follows: Antihypertensive activity in spontaneously hypertensive rats was measured as average blood pressure at 10 mg/kg, p.o. after 24 hours of postdose-1. As to conditions: route oral. It counts as functional. A digest of the protocol: as §1
In assay [12] the test system is Rattus norvegicus. The assay is described as follows: Antihypertensive activity in spontaneously hypertensive rats was measured as average blood pressure at 30 mg/kg, p.o. before predose. It counts as functional. As to conditions: route oral. The method in brief: as §1
Assay [13] deals with Rattus norvegicus. The assay is described as follows: Antihypertensive activity in spontaneously hypertensive rats was measured as average blood pressure at 100 mg/kg, po after 24 hours of postdose-2. It counts as functional. A digest of the protocol: as §1
Assay [14] deals with Rattus norvegicus. The assay is described as follows: Antihypertensive activity in spontaneously hypertensive rats was measured as average blood pressure at 10 mg/kg, p.o. after 24 hours of postdose-2. It counts as functional. As to conditions: route oral. The method in brief:
as §1

Assay [15] relates to Rattus norvegicus. The assay is described as follows: Antihypertensive activity in spontaneously hypertensive rats was measured as average blood pressure at 10 mg/kg, p.o. after 4 hours of postdose-2. It counts as functional. As to conditions: route oral. A digest of the protocol:
as §1

Assay [16] concerns Rattus norvegicus. The assay is described as follows: Antihypertensive activity in spontaneously hypertensive rats was measured as average blood pressure at 30 mg/kg, p.o. after 24 hours of postdose-1. As to conditions: route oral. It counts as functional. A digest of the protocol:
as §1

In assay [17] the test system is Rattus norvegicus. The assay is described as follows: Antihypertensive activity in spontaneously hypertensive rats was measured as average blood pressure at 25 mg/kg, p.o. before predose. As to conditions: route oral. The format is functional. A digest of the protocol: as §1
Assay [18] relates to Rattus norvegicus. The assay is described as follows: Antihypertensive activity in spontaneously hypertensive rats was measured as average blood pressure at 25 mg/kg, p.o. after 24 hours of postdose-2. It counts as functional. As to conditions: route oral. The method in brief: as §1
Assay [19] concerns Rattus norvegicus. The assay is described as follows: Antihypertensive activity in spontaneously hypertensive rats was measured as average blood pressure at 25 mg/kg, p.o. after 4 hours of postdose-2. The format is functional. As to conditions: route oral. The method in brief: as §1
The test system of assay [20] is Rattus norvegicus. The assay is described as follows: Antihypertensive activity in spontaneously hypertensive rats was measured as average blood pressure at 25 mg/kg, p.o. after 4 hours of postdose-1. It counts as functional. As to conditions: route oral. A digest of the protocol:
as §1

Assay [21] has as its system Rattus norvegicus. The assay is described as follows: Antihypertensive activity in spontaneously hypertensive rats was measured as average blood pressure at 25 mg/kg, p.o. after 24 hours of postdose-1. It counts as functional. As to conditions: route oral. The method in brief: as §1
The species named for assay [22] is Rattus norvegicus. The assay is described as follows: Antihypertensive activity in spontaneously hypertensive rats was measured; (+)=Increased heart rate. It counts as functional, organism-based.

On to `CC(=O)c1c(-c2ccc(Cl)cc2)c(-c2ccc(Cl)cc2)nn(CCN2CCCC2)c1=O`, for which the BP in the assay with Rattus norvegicus [1] came to 191 mmHg; with Rattus norvegicus [2], 199 mmHg; in the assay with Rattus norvegicus [3] it was 138 mmHg; in the assay on Rattus norvegicus [5], 200 mmHg; in the assay on Rattus norvegicus [6], 205 mmHg; in the assay on Rattus norvegicus [7], 192 mmHg. For the same molecule, the BP in the assay with Rattus norvegicus [8] is 208 mmHg; in the assay on Rattus norvegicus [9], 155 mmHg; in the assay on Rattus norvegicus [10] it was 142 mmHg; in the assay with Rattus norvegicus [11], 204 mmHg; with Rattus norvegicus [12], 212 mmHg; in the assay on Rattus norvegicus [13], 146 mmHg. The BP with Rattus norvegicus [14] is 207 mmHg; in the assay on Rattus norvegicus [15], 202 mmHg; with Rattus norvegicus [16] it was 187 mmHg. Besides, the BP entry in the assay listed under Rattus norvegicus [4] was “inactive”.

Turning to `Br.CC(=O)c1c(-c2ccc(Cl)cc2)c(-c2ccc(Cl)cc2)nn(CCN)c1=O`, the BP was determined as 194 mmHg in the assay on Rattus norvegicus [17]; 183 mmHg in the assay with Rattus norvegicus [18]; 177 mmHg in the assay with Rattus norvegicus [19]; 184 mmHg with Rattus norvegicus [20]; 162 mmHg in the assay with Rattus norvegicus [21].

As for `O=c1c(-c2ccccc2)c(-c2ccccc2)c(-c2ccccc2)nn1CCO`, the BP came to 187 mmHg with Rattus norvegicus [3]; 200 mmHg in the assay on Rattus norvegicus [7]; 173 mmHg with Rattus norvegicus [9]; 176 mmHg in the assay on Rattus norvegicus [10]; 188 mmHg in the assay with Rattus norvegicus [13]. Also, the Heart rate result in the assay listed under Rattus norvegicus [22] is given as “Increased heart rate”.
